{"source": "ChEMBL document CHEMBL1649392", "about": "“Synthesis of substituted 3-amino-N-phenyl-1H-indazole-1-carboxamides endowed with antiproliferative activity” (Eur J Med Chem, 2011)", "key": {"[1]": {"assay": "Cytotoxicity in HFF cells after 72 hrs by trypan blue exclusion assay", "type": "cell-based", "conditions": "human", "outline": "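Human normal fibroblasts, 2 × 10⁵ per well, seeded in RPMI 1640 with 10% fetal calf serum plus penicillin and streptomycin at 37 °C under CO₂. Compound added after 24 h. Living cells counted at 72 h by trypan blue exclusion, expressed as percent of control proliferation; GI50 derived.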"}, "K562 [2]": {"tested_on": "K562", "assay": "Induction of cell cycle arrest in human K562 cells assessed as decrease in accumulation at S phase at 40 uM after 24 hrs by flow cytometric analysis", "type": "functional, cell-based", "outline": "(§1)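 K562 myeloblastic leukemia cells cultured 24 h with compound at 20, 40 or 60 µM, or untreated. Cells washed in ice-cold PBS and resuspended at 10⁶/mL in hypotonic propidium iodide (50 µg/mL) with 0.03% Nonidet P-40 in 0.1% sodium citrate. After 30 min, DNA content read by flow cytometry; sub-G0/G1, G0/G1, S and G2/M fractions scored.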"}, "K562 [3]": {"tested_on": "K562", "assay": "Induction of cell cycle arrest in human K562 cells assessed as increase in accumulation at G0/G1 phase at 60 uM after 24 hrs by flow cytometric analysis", "type": "functional, cell-based", "outline": "as §1"}, "K562 [4]": {"tested_on": "K562", "assay": "Induction of apoptosis in human K562 cells assessed as increase in hypophosphorylated Rb level at 60 uM after 1.5 hrs by flow cytometric assay", "type": "functional, cell-based", "outline": "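K562 cells treated with or without 60 µM compound. 1.5 × 10⁶ cells washed in PBS, fixed and permeabilized 20 min in Cytofix/Cytoperm, then washed in Perm/Wash buffer. Stained 30 min at 4 °C with FITC anti-total pRb or PE anti-hypophosphorylated pRb mAbs, washed, and analysed by flow cytometry.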"}}, "note": "Calls of active or inactive are those of the source. No cut-off for these calls is given here."}
{"smiles": "Nc1nn(C(=O)Nc2ccc(Cc3ccccc3)cc2)c2ccc(Cl)cc12", "values": [{"measurement": "GI50 at 72 h", "setting": "[1]", "value": 36, "unit": "µM"}, {"measurement": "Activity", "setting": "K562 [2]", "value": "Active"}, {"measurement": "Activity", "setting": "K562 [3]", "value": "Active"}, {"measurement": "Activity", "setting": "K562 [4]", "value": "Active"}]}
